Structures are written as SMILES.

The target of data set [1] is Sodium-dependent noradrenaline transporter (Homo sapiens, UniProt P23975). Kind of data set: Inhibition of norepinephrine reuptake at NET expressed in MDCK cells. Type of data set: cell-based.
The target in data set [2] is Sodium-dependent dopamine transporter (Homo sapiens, UniProt Q01959). Kind of data set: Inhibition of dopamine reuptake at DAT expressed in CHO-K1 cells. The format is cell-based.
The target of data set [3] is Sodium-dependent serotonin transporter (Homo sapiens, UniProt P31645). Kind of data set: Inhibition of serotonin reuptake at SERT expressed in HEK293 cells. The format is cell-based.
The nature of data set [4]: Half life in mouse liver microsomes at 3 uM by LC-MS/MS analysis. The format is ADME, Microsome. A digest of the protocol:
(§1)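 Human or mouse liver microsomes (0.5 mg/mL) incubated with 3 μM compound at 37 °C. Reaction started with NADPH and stopped with methanol containing internal standard. Loss of compound followed over 45 min by LC-MS/MS. Peak area ratio to internal standard plotted against time and the slope of the line taken.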

Data set [5] is described as follows: Half life in human liver microsomes at 3 uM by LC-MS/MS analysis. The format is ADME, Microsome. A digest of the protocol: as §1
The target of a further data set is Cytochrome P450 2D6 (Homo sapiens, UniProt P10635). Kind of data set: Inhibition of CYP2D6 in human liver microsomes by LC-MS/MS analysis. The format is ADME, Microsome. In short, it runs like this: (§2)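 Human liver microsomes incubated with isoform-specific substrates and compound, typically 0.1–25 μM. Metabolite formation read by LC-MS/MS, […]. IC50 calculated from the decrease in metabolite formation relative to vehicle control.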

The next data set concerns the target Cytochrome P450 2C9 (Homo sapiens, UniProt P11712). Kind of data set: Inhibition of CYP2C9 in human liver microsomes by LC-MS/MS analysis. Type of data set: ADME, Microsome. A digest of the protocol: as §2
The next data set has as its target T1, CYP1A (Homo sapiens, UniProt P04798+P05177).
T1 sequence (P04798 whole entry): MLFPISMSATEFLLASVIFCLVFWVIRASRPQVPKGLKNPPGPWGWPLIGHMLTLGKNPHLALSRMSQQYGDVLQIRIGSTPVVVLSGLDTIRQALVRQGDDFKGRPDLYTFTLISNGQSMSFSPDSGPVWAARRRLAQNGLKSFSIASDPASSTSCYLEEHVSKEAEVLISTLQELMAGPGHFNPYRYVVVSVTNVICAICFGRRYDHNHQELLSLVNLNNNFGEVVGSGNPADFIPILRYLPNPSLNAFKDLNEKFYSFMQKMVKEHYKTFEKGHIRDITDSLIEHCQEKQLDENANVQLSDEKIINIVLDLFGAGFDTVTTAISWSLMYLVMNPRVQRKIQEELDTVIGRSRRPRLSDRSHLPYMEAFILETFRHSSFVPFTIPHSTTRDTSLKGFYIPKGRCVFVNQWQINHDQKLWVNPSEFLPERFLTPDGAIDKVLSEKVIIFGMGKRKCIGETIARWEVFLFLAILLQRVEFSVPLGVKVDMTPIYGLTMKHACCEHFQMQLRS
T1 sequence (P05177 whole entry): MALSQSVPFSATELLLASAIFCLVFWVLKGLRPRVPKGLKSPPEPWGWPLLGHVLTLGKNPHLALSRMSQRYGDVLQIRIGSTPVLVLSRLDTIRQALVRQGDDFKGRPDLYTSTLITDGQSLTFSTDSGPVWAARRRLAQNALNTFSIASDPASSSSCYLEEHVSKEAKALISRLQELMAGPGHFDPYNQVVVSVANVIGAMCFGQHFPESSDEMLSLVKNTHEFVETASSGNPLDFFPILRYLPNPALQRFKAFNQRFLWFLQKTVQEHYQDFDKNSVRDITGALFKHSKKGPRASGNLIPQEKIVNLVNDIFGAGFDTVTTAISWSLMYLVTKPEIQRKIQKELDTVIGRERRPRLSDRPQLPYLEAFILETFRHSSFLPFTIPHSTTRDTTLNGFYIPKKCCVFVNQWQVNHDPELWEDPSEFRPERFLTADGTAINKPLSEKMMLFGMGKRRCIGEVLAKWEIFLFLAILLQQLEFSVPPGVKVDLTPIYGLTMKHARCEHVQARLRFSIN
Kind of data set: Inhibition of CYP1A in human liver microsomes by LC-MS/MS analysis. The format is ADME, Microsome. In short, it runs like this:
as §2

A further data set has as its target Cytochrome P450 3A4 (Homo sapiens, UniProt P08684). Kind of data set: Inhibition of CYP3A4 in human liver microsomes by LC-MS/MS analysis. Type of data set: ADME, Microsome. In short, it runs like this:
as §2

Another data set concerns the target Cytochrome P450 2C19 (Homo sapiens, UniProt P33261). Kind of data set: Inhibition of CYP2C19 in human liver microsomes by LC-MS/MS analysis. The format is ADME, Microsome. In short, it runs like this:
as §2

Chain of Sodium-dependent serotonin transporter (P31645 whole entry): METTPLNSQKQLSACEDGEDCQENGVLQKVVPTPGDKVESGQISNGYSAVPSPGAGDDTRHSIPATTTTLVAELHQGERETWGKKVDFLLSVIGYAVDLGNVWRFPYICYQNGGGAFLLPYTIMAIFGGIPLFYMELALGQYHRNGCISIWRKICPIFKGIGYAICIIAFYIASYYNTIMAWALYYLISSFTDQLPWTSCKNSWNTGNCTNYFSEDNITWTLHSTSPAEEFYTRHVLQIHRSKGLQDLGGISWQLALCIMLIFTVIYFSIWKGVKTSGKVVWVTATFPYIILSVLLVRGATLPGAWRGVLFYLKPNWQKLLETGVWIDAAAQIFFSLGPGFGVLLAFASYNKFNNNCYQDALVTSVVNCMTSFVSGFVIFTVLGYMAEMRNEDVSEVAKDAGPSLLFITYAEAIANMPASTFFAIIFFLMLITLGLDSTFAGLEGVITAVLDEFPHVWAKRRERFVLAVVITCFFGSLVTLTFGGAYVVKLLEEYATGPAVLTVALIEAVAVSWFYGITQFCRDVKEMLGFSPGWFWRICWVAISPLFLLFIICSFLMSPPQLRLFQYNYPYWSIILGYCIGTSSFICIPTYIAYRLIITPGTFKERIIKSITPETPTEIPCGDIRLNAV
Chain of Sodium-dependent noradrenaline transporter (P23975 whole entry): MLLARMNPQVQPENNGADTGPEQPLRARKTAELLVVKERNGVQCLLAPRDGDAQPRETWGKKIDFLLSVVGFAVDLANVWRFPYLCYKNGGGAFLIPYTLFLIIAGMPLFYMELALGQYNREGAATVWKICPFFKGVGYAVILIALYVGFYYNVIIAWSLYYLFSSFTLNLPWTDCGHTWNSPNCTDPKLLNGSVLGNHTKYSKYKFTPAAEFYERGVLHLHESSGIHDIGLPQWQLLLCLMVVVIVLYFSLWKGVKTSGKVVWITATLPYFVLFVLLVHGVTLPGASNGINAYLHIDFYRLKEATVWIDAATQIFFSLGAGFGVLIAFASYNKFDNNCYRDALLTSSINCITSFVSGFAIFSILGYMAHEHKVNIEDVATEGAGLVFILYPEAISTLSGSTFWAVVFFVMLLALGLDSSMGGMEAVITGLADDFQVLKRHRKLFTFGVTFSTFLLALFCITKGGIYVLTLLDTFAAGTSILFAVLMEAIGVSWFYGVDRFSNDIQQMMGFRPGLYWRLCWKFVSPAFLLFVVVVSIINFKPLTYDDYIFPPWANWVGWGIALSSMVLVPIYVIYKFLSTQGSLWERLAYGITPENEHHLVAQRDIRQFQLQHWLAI
Chain of Cytochrome P450 2C9 (P11712 whole entry): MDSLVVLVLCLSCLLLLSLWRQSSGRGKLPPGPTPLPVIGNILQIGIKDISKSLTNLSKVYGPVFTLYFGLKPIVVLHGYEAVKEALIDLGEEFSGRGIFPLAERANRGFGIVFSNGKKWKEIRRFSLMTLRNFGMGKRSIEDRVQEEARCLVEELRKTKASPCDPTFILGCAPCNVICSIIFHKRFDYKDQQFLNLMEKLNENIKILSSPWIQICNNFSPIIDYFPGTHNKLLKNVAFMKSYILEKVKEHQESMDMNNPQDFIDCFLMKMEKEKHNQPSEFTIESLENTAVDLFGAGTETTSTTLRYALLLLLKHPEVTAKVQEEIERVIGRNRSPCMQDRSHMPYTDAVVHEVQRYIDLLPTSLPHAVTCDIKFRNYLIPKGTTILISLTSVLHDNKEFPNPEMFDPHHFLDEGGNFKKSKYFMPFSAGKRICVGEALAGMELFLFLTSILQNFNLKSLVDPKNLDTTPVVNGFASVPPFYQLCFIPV
Chain of Cytochrome P450 2D6 (P10635 whole entry, canonical isoform): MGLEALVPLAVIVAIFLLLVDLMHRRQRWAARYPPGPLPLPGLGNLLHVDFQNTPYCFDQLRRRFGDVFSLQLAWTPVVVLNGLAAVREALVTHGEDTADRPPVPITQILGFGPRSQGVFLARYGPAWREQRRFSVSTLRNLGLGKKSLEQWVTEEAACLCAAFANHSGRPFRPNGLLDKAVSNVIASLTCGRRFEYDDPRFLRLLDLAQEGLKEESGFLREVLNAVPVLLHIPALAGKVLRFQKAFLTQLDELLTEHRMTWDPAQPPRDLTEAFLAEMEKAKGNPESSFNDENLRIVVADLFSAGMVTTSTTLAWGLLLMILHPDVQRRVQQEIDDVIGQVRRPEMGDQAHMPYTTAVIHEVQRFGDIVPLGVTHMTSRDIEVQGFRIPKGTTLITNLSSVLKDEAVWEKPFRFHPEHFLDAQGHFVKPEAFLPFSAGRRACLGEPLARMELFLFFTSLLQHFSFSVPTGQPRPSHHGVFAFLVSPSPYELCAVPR
Chain of Cytochrome P450 3A4 (P08684 whole entry): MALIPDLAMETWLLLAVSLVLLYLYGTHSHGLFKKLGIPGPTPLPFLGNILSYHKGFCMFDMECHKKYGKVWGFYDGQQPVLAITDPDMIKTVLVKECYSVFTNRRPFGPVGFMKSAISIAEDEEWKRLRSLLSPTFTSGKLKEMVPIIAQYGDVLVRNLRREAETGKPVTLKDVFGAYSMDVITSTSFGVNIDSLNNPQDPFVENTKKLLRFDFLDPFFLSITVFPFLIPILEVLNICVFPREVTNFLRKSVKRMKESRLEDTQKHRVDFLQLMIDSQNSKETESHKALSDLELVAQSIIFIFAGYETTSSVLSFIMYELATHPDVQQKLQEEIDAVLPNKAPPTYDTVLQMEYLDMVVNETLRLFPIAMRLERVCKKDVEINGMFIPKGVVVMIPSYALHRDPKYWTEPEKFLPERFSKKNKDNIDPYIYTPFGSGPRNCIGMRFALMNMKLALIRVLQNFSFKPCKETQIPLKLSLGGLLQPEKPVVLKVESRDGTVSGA
Chain of Sodium-dependent dopamine transporter (Q01959 whole entry): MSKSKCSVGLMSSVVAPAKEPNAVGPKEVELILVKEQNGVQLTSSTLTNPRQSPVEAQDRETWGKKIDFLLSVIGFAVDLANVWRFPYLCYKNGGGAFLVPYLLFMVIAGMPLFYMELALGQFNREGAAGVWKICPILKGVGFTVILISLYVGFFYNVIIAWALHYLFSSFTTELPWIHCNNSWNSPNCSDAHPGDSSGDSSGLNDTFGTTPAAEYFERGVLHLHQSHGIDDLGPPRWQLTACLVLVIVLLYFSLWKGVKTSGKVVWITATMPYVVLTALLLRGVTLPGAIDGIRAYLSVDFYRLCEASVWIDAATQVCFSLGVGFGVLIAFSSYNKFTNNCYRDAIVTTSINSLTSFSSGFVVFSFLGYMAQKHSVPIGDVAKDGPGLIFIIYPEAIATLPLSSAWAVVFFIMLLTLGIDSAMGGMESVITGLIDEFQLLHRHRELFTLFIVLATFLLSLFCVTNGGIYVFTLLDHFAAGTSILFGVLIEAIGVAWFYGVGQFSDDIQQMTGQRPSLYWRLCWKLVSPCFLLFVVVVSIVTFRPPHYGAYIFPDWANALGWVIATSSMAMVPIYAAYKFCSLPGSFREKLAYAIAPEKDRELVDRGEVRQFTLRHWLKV
Chain of Cytochrome P450 2C19 (P33261 whole entry): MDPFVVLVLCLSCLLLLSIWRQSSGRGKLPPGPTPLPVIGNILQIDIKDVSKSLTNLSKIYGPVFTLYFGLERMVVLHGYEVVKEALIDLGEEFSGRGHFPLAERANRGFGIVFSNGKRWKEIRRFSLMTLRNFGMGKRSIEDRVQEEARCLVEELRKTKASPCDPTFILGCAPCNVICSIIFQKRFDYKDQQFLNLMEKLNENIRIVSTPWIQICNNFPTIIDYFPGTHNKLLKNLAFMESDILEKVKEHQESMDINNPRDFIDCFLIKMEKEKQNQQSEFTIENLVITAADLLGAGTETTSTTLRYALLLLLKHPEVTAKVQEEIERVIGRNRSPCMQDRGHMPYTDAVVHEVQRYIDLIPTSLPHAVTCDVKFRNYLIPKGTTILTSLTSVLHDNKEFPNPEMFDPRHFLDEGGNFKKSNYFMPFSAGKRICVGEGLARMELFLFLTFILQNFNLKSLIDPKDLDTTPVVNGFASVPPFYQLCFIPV

On to `COc1ccc([C@]23CCC[C@H]2CN(C)C3)cc1` (racemic), for which the results for the IC50 in [1], in data set [2] and in data set [3] were over 10000 nM, over 10000 nM and 4.47 nM, respectively.
In the case of `CN1C[C@H]2CCCC[C@@]2(Cc2ccc(Cl)c(Cl)c2)C1` (stereo in doubt), the IC50 in data set [1] was 3800 nM; in data set [2] it was 479 nM; in data set [3] it was 5.5 nM; against Cytochrome P450 2D6 it was under 0.05 µM. Besides, the half-life at 3 µM in data set [4] was determined as 25 min; in [5], 121 min.
On to `CN1C[C@@H]2CCC[C@]2(c2ccc(Cl)c(Cl)c2)C1` (single isomer, unassigned), for which the IC50 against Cytochrome P450 2C9 was 9.83 µM; against CYP1A, 1490 nM; in data set [1], 95.5 nM; against Cytochrome P450 3A4 it was 12.7 µM; in data set [2] it was 47.9 nM; in data set [3] it was 83.2 nM. Further, the IC50 against Cytochrome P450 2D6 was determined as 4.35 µM; against Cytochrome P450 2C19 it was 2.22 µM. The values for the half-life at 3 µM in data set [4] and in data set [5] were 27 min and 28 min, respectively.
`CN1C[C@@H]2CCCC[C@]2(c2ccccc2)C1` (racemic): the IC50 was 562 nM in data set [1], 1580 nM in data set [2] and 724 nM in data set [3].
Taken in the same sequence, the figures for `Clc1ccc([C@]23CCCC[C@@H]2CNC3)cc1Cl` (racemic; 19b) were 2140 nM, 457 nM and 1910 nM.
With `CN1C[C@@H]2CCC[C@]2(c2cc(Cl)cc(Cl)c2)C1` (racemic), the results for the IC50 in [1], in [2] and in data set [3] were 4270 nM, 9770 nM and 331 nM, respectively.
Taken in the same sequence, the figures for `Clc1ccc(C[C@]23CCCC[C@H]2CNC3)cc1Cl` were 5370 nM, 501 nM and 661 nM.
Taken in the same sequence, the figures for `CN1C[C@@H]2CCC[C@]2(c2ccc(Cl)c(Cl)c2)C1` (racemic) were 24 nM, 67.6 nM and 8.91 nM.
Turning to `c1ccc2cc([C@@]34CCC[C@@H]3CNC4)ccc2c1`, the IC50 against Cytochrome P450 2C9 is 14.4 µM; on CYP1A, 710 nM; in data set [1], 60.3 nM; against Cytochrome P450 3A4, 10.7 µM; in data set [2], 30.2 nM; in data set [3], 120 nM. Further, the IC50 is 10.8 µM at Cytochrome P450 2D6 and 7.19 µM against Cytochrome P450 2C19. Besides, the results for the half-life at 3 µM in [4] and in [5] were 56 min and 28 min, respectively.
For `CN1C[C@@H]2CCCC[C@]2(c2ccc(F)c(F)c2)C1` (racemic), the IC50 in data set [1] is 2340 nM; in [2], 417 nM; in data set [3] it was 1230 nM.
Taken in the same sequence, the figures for `COc1ccc([C@]23CCCC[C@H]2CN(C)C3)cc1` (racemic) were 14100 nM, 1000 nM and 129 nM.
`Clc1ccc(C[C@@]23CCCC[C@@H]2CNC3)cc1Cl`: the IC50 in [1] is 2950 nM; in data set [2] it was 158 nM; in data set [3], 49 nM; against Cytochrome P450 2D6, under 0.05 µM. Further, the half-life at 3 µM in data set [4] and in data set [5] was over 300 min in each case.
As to `COc1cccc([C@]23CCCC[C@H]2CN(C)C3)c1` (racemic), the IC50 in data set [1] was 2450 nM; in data set [2] it was 3390 nM; in data set [3], 148 nM.
Taken in the same sequence, the figures for `CN1C[C@@H]2CCC[C@]2(c2ccc(F)c(F)c2)C1` (racemic) were 6460 nM, 2820 nM and 1100 nM.
For `c1ccc2cc([C@]34CCC[C@H]3CNC4)ccc2c1`, the IC50 is over 25 µM on Cytochrome P450 2C9; 4130 nM at CYP1A; 14.1 nM in data set [1]; 2.65 µM at Cytochrome P450 3A4; 33.9 nM in data set [2]; 13.5 nM in data set [3]. Also, the IC50 against Cytochrome P450 2D6 is 9.42 µM; on Cytochrome P450 2C19, over 25 µM. The figures for the half-life at 3 µM in data set [4] and in data set [5] were 26 min and 25 min, respectively.
With `CN1C[C@@H]2CCCC[C@]2(c2ccc3ccccc3c2)C1` (racemic), the values for the IC50 in data set [1], in [2] and in data set [3] were 537 nM, 20.4 nM and 4.79 nM, respectively.
Taken in the same sequence, the figures for `CN1C[C@@H]2CCC[C@]2(c2ccc3ccccc3c2)C1` (racemic) were 468 nM, 100 nM and 3.55 nM.
Take `CN1C[C@@H]2CCCC[C@]2(c2ccc3ccccc3c2)C1`: the IC50 in data set [1] is 724 nM; in [2], 309 nM; in data set [3] it was 6.92 nM; on Cytochrome P450 2D6 it was 0.56 µM. Further, the half-life at 3 µM in [4] was 18 min; in data set [5], 46 min.
Regarding `CN1C[C@@H]2CCCC[C@]2(c2cccc3ccccc23)C1`, the values for the IC50 in data set [1], in data set [2] and in data set [3] were over 10000 nM, 3310 nM and 977 nM, respectively.
Taken in the same sequence, the figures for `CN1C[C@@H]2CCCC[C@]2(Cc2ccc(Cl)c(Cl)c2)C1` (stereo in doubt) were 4470 nM, 490 nM and 339 nM.
For the molecule `CN1C[C@@H]2CCC[C@]2(c2ccc3ccccc3c2)C1`, the IC50 in data set [1] was 209 nM; in [2] it was 182 nM; in data set [3] it was 2.29 nM; against Cytochrome P450 2D6, 2.61 µM. Besides, the half-life at 3 µM in [4] turned out to be 18 min; in data set [5] it was 36 min.
Consider `Clc1ccc([C@]23CCCC[C@H]2CNC3)cc1Cl` (racemic), for which the IC50 in [1] was 112 nM; in [2], 204 nM; in data set [3], 115 nM.
As for `CN1C[C@H]2CCC[C@@]2(c2ccc3ccccc3c2)C1`, the IC50 is 191 nM in data set [1], 28.8 nM in data set [2], 14.5 nM in data set [3] and 12.8 µM against Cytochrome P450 2D6. The figures for the half-life at 3 µM in data set [4] and in data set [5] were 18 min and 19 min, respectively.
With `COc1cccc([C@]23CCC[C@H]2CN(C)C3)c1` (racemic), the IC50 was over 10000 nM in data set [1], over 10000 nM in data set [2] and 692 nM in data set [3].
`CN1C[C@H]2CCCC[C@@]2(c2ccc3ccccc3c2)C1`: the concentration for half-maximal inhibition (IC50) is 537 nM in data set [1], 61.7 nM in [2], 12.6 nM in data set [3] and 13.6 µM on Cytochrome P450 2D6. Also, the values for the half-life at 3 µM in data set [4] and in data set [5] were 7 min and 17 min, respectively.
Take `CN1C[C@H]2CCCC[C@@]2(c2cccc3ccccc23)C1`: the IC50 in data set [1] was 204 nM; in data set [2] it was 2450 nM; in data set [3], 33.1 nM.
Taken in the same sequence, the figures for `Clc1ccc([C@]23CCCC[C@@H]2CNC3)cc1Cl` (racemic; 19a) were 6030 nM, 1020 nM and 1820 nM.
Taken in the same sequence, the figures for `CN1C[C@@H]2CCCC[C@]2(c2cccc3ccccc23)C1` (racemic) were 417 nM, 1320 nM and 162 nM.
As to `CN1C[C@@H]2CCCC[C@]2(c2ccc(Cl)cc2Cl)C1` (racemic), the IC50 in data set [1] is 912 nM; in data set [2], 1290 nM; in data set [3], 347 nM.
Turning to `COc1ccc([C@]23CCCC[C@H]2CN(C)C3)cc1OC` (racemic), the IC50 in data set [1] is 5890 nM; in data set [2], 9770 nM; in data set [3], 34.7 nM.

The record behind these values is ChEMBL document CHEMBL1811752, “Synthesis and pharmacological characterization of bicyclic triple reuptake inhibitor 3-aryl octahydrocyclopenta[c]pyrrole analogues” (J Med Chem, 2011).
